Laboratory results published in ChEMBL document CHEMBL1926565, “Synthesis, antiproliferative activities and telomerase inhibition evaluation of novel asymmetrical 1,2-disubstituted amidoanthraquinone derivatives” (Eur J Med Chem, 2012).

Experiments:
UACC-62 = assay: Cytotoxicity against human UACC62 cells assessed as cellular growth at 10 uM; type: functional
OVCAR-4 [1] = assay: Cytotoxicity against human OVCAR4 cells assessed as cellular growth at 10 uM; type: functional
Procedure, shortened: (§1)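 Single-dose screen run by the NCI across its 60-human-tumour-cell-line panel; growth recorded for each cell line.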

786-0 [2] = assay: Cytotoxicity against human 786-0 cells assessed as cellular growth at 10 uM; type: functional; procedure, shortened: as §1
ACHN [3] = assay: Cytotoxicity against human ACHN cells assessed as cellular growth at 10 uM; type: functional; procedure, shortened: as §1
TK-10 [4] = assay: Cytotoxicity against human TK10 cells assessed as cellular growth at 10 uM; type: functional
MDA-MB-231 = assay: Cytotoxicity against human MDA-MB-231 cells assessed as cellular growth at 10 uM; type: functional; procedure, shortened: as §1
EKVX [5] = assay: Anticancer activity against human EKVX cells; type: functional
Procedure, shortened: (§2)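 NCI 60-human-tumour-cell-line panel. Selected analogues were first run at one dose, then some were carried into multi-dose testing. GI50 (50% growth inhibition), TGI (total growth inhibition) and LC50 (50% cell kill) were read as values interpolated where the dose–response curves cross these levels.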

HOP-62 [6] = assay: Anticancer activity against human HOP62 cells; type: functional; procedure, shortened: as §2
HOP-92 [7] = assay: Anticancer activity against human HOP92 cells; type: functional; procedure, shortened: as §2
NCI-H322M = assay: Anticancer activity against human NCI-H322M cells; type: functional; procedure, shortened: as §2
NCI-H460 [8] = assay: Anticancer activity against human NCI-H460 cells; type: functional; procedure, shortened: as §2
A549 = assay: Anticancer activity against human A549 cells; type: functional; procedure, shortened: as §2
COLO 205 [9] = assay: Anticancer activity against human COLO205 cells; type: functional; procedure, shortened: as §2
HCC 2998 = assay: Anticancer activity against human HCC2998 cells; type: functional; conditions: read-out: LC50 (the source's name); procedure, shortened: as §2
KM12 = assay: Anticancer activity against human KM12 cells; type: functional; procedure, shortened: as §2
SF-268 = assay: Anticancer activity against human SF268 cells; type: functional; conditions: read-out: LC50 (the source's name); procedure, shortened: as §2
U-251 [10] = assay: Anticancer activity against human U251 cells; type: functional
MDA-MB-435 = assay: Anticancer activity against human MDA-MB-435 cells; type: functional; procedure, shortened: as §2
SK-MEL-2 = assay: Anticancer activity against human SK-MEL-2 cells; type: functional; procedure, shortened: as §2
SK-MEL-28 = assay: Anticancer activity against human SK-MEL-28 cells; type: functional; procedure, shortened: as §2
IGROV-1 = assay: Anticancer activity against human IGROV1 cells; type: functional; procedure, shortened: as §2
OVCAR-3 = assay: Anticancer activity against human OVCAR3 cells; type: functional; procedure, shortened: as §2
OVCAR-4 [11] = assay: Anticancer activity against human OVCAR4 cells; type: functional; procedure, shortened: as §2
OVCAR-5 = assay: Anticancer activity against human OVCAR5 cells; type: functional; procedure, shortened: as §2
OVCAR-8 = assay: Anticancer activity against human OVCAR8 cells; type: functional; procedure, shortened: as §2
NCI/ADR-RES = assay: Anticancer activity against human NCI/ADR-RES cells; type: functional; procedure, shortened: as §2
SK-OV-3 = assay: Anticancer activity against human SKOV3 cells; type: functional; procedure, shortened: as §2
786-0 [12] = assay: Anticancer activity against human 786-0 cells; type: functional; procedure, shortened: as §2
ACHN [13] = assay: Anticancer activity against human ACHN cells; type: functional; procedure, shortened: as §2
SN12C = assay: Anticancer activity against human SN12C cells; type: functional; procedure, shortened: as §2
TK-10 [14] = assay: Anticancer activity against human TK10 cells; type: functional
UO-31 = assay: Anticancer activity against human UO31 cells; type: functional; conditions: read-out: LC50 (the source's name)
RXF 393 = assay: Anticancer activity against human RXF393 cells; type: functional; procedure, shortened: as §2
PC-3 = assay: Anticancer activity against human PC3 cells; type: functional; procedure, shortened: as §2
DU-145 = assay: Anticancer activity against human DU145 cells; type: functional; procedure, shortened: as §2
[15] = Anticancer activity against human Hs 578T cells; type: functional; procedure, shortened: as §2
T47D = assay: Anticancer activity against human T47D cells; type: functional
HL-60(TB) = assay: Cytotoxicity against human HL-60(TB) cells assessed as cellular growth at 10 uM; type: functional; procedure, shortened: as §1
MOLT-4 = assay: Cytotoxicity against human MOLT4 cells assessed as cellular growth at 10 uM; type: functional; procedure, shortened: as §1
EKVX [16] = assay: Cytotoxicity against human EKVX cells assessed as cellular growth at 10 uM; type: functional; procedure, shortened: as §1
HOP-62 [17] = assay: Cytotoxicity against human HOP62 cells assessed as cellular growth at 10 uM; type: functional; procedure, shortened: as §1
HOP-92 [18] = assay: Cytotoxicity against human HOP92 cells assessed as cellular growth at 10 uM; type: functional; procedure, shortened: as §1
NCI-H23 = assay: Cytotoxicity against human NCI-H23 cells assessed as cellular growth at 10 uM; type: functional; procedure, shortened: as §1
NCI-H460 [19] = assay: Cytotoxicity against human NCI-H460 cells assessed as cellular growth at 10 uM; type: functional; procedure, shortened: as §1
COLO 205 [20] = assay: Cytotoxicity against human COLO205 cells assessed as cellular growth at 10 uM; type: functional; procedure, shortened: as §1
U-251 [21] = assay: Cytotoxicity against human U251 cells assessed as cellular growth at 10 uM; type: functional
[22] = target: Telomerase reverse transcriptase (Homo sapiens) (UniProt O14746); assay: Residual activity of human TERT in H1299 cells at 1 uM after 24 hrs by SEAP reporter gene assay
[23] = target: Telomerase reverse transcriptase (Homo sapiens) (UniProt O14746); assay: Residual activity of human TERT in H1299 cells at 100 uM after 24 hrs by SEAP reporter gene assay
[24] = read-out: LC50 (the source's name)

Chain of Telomerase reverse transcriptase (Homo sapiens) (O14746 whole entry): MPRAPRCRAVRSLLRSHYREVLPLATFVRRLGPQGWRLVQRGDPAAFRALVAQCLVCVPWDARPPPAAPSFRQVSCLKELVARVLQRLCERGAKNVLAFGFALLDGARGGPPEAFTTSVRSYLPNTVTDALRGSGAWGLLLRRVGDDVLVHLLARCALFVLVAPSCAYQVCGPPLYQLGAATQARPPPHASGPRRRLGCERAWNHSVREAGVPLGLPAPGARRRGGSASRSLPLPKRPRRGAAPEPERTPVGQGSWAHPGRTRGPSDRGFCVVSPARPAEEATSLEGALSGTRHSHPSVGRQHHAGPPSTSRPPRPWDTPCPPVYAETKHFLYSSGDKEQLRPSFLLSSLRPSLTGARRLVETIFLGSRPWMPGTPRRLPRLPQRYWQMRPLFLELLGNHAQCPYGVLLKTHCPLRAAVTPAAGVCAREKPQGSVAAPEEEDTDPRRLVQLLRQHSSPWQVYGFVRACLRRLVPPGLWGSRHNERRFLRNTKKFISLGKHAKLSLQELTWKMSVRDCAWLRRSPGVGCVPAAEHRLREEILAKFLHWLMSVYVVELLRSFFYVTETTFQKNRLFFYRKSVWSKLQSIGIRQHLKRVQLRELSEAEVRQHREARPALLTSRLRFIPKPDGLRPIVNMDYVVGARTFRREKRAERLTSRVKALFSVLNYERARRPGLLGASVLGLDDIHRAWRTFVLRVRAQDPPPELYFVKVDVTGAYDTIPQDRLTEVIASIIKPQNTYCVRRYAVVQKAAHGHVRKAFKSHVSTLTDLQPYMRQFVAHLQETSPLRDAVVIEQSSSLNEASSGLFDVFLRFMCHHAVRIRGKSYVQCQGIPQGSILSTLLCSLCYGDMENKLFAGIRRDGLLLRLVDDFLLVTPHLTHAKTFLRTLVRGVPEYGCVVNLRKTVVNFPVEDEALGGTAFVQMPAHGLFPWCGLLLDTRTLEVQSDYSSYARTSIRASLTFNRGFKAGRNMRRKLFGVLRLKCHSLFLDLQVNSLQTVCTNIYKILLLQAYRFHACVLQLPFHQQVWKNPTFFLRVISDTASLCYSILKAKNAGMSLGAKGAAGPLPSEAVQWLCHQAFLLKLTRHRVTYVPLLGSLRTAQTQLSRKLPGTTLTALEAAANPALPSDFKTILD

## Cc1ccc(C(=O)Nc2c(NC(=O)CCl)ccc3c2C(=O)c2ccccc2C3=O)cc1
UACC-62
  Activity: -67.8%
OVCAR-4 [1]
  Activity: 34.52%
786-0 [2]
  Activity: 11.3%
ACHN [3]
  Activity: 21.92%
TK-10 [4]
  Activity: 130.52%
MDA-MB-231
  Activity: 24.67%
EKVX [5]
  GI50: 1.98 µM
  TGI: 14.9 µM
EKVX [5]; [24]
  CC50: > 50 µM
HOP-62 [6]
  GI50: 2.97 µM
  LC50 (50% cell kill): 24.4 µM
  TGI: 9.49 µM
HOP-92 [7]
  GI50: 9.73 µM
  LC50 (concentration giving 50% cell kill): > 50 µM
  TGI: 31.7 µM
NCI-H322M
  GI50: 3.76 µM
  LC50 (50% cell kill): 45.4 µM
  TGI: 13.7 µM
NCI-H460 [8]
  GI50: 5.81 µM
  LC50 (50% cell kill): 34.1 µM
  TGI: 14.1 µM
A549
  GI50: 12.3 µM
  TGI: 29.2 µM
A549; [24]
  CC50: > 50 µM
COLO 205 [9]
  GI50: 2.95 µM
  LC50: 23.7 µM
  TGI: 9.65 µM
HCC 2998
  CC50: 29.4 µM
KM12
  GI50: 5.56 µM
  LC50: 28.3 µM
  TGI: 12.6 µM
SF-268
  CC50: > 50 µM
U-251 [10]
  GI50: 1.8 µM
  TGI: 6.83 µM
U-251 [10]; [24]
  CC50: 30.2 µM
MDA-MB-435
  GI50: 5.73 µM
  TGI: 19.5 µM
MDA-MB-435; [24]
  CC50: > 50 µM
SK-MEL-2
  GI50: 1.34 µM
  TGI: 4.4 µM
SK-MEL-2; [24]
  CC50: > 50 µM
SK-MEL-28
  GI50: 7.63 µM
  TGI: 15.2 µM
SK-MEL-28; [24]
  CC50: 30.1 µM
IGROV-1
  GI50: 5.6 µM
  TGI: 17 µM
IGROV-1; [24]
  CC50: > 50 µM
OVCAR-3
  GI50: 1.35 µM
  TGI: 3.54 µM
OVCAR-3; [24]
  CC50: 15.2 µM
OVCAR-4 [11]
  GI50: 5.52 µM
  TGI: 12 µM
OVCAR-4 [11]; [24]
  CC50: 25.9 µM
OVCAR-5
  GI50: 11.3 µM
  TGI: 19.2 µM
OVCAR-5; [24]
  CC50: 32.7 µM
OVCAR-8
  GI50: 3.32 µM
  TGI: 28.5 µM
OVCAR-8; [24]
  CC50: > 50 µM
NCI/ADR-RES
  GI50: 9.46 µM
  TGI: 30.7 µM
NCI/ADR-RES; [24]
  CC50: > 50 µM
SK-OV-3
  GI50: 13.2 µM
  TGI: 35.9 µM
SK-OV-3; [24]
  CC50: > 50 µM
786-0 [12]
  GI50: 9.48 µM
  TGI: 17.2 µM
786-0 [12]; [24]
  CC50: 31.2 µM
ACHN [13]
  GI50: 7.18 µM
  TGI: 14.3 µM
ACHN [13]; [24]
  CC50: 28.6 µM
SN12C
  GI50: 1.22 µM
  TGI: 3.66 µM
SN12C; [24]
  CC50: > 50 µM
TK-10 [14]
  GI50: 2.34 µM
  TGI: 4.94 µM
TK-10 [14]; [24]
  CC50: 29.2 µM
UO-31
  CC50: 41.3 µM
RXF 393
  GI50: 7.84 µM
  TGI: 16.5 µM
RXF 393; [24]
  CC50: 34.6 µM
PC-3
  GI50: 6.54 µM
  TGI: 15.4 µM
PC-3; [24]
  CC50: 36.5 µM
DU-145
  GI50: 2.69 µM
  TGI: 9.07 µM
DU-145; [24]
  CC50: 23 µM
[15]
  GI50: 1.64 µM
  TGI: 9.12 µM
[15]; [24]
  CC50: > 50 µM
T47D
  GI50: 1.19 µM
  TGI: 4.04 µM
T47D; [24]
  CC50: 46.3 µM
HL-60(TB)
  Activity: -46.88%
MOLT-4
  Activity: -23.17%
EKVX [16]
  Activity: 88.22%
HOP-62 [17]
  Activity: -28.62%
HOP-92 [18]
  Activity: -68.77%
NCI-H23
  Activity: -85.89%
NCI-H460 [19]
  Activity: 95.65%
COLO 205 [20]
  Activity: -53.43%
U-251 [21]
  Activity: -44.02%
[22]
  residual activity: 109%
[23]
  residual activity: 0%
